From ChEMBL document CHEMBL5329173, “Proline pre-conditioning of Jurkat cells improves recovery after cryopreservation” (RSC Med Chem, 2023)
Activity calls are given as the source filed them. No cut-off for these calls is given here.

Experiments:
Jurkat E6.1 [1] = test: (§1) Effect of compound on cryopreserved human Jurkat E6.1 cells recovery assessed as increase in post-thaw cell recovery at 0.8 millions/ml cell density at 200 mM preincubated for 24 hrs followed by media replacement and cryopreserved at -1 degreeC/min to […] and measured after 24 hrs post-thaw by trypan blue exclusion method; type: functional, cell-based
Procedure, shortened: (§2)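 Cells were pre-incubated 24 h in medium with amino acid at the stated density, then the medium was replaced with fresh additive-free medium. Cells were adjusted to 1 × 10^6 cells per mL and held 10 min at room temperature in medium with 5% DMSO. They were cooled at −1 °C min−1 to −80 °C and stored ≥24 h. Thawing was 5 min in a 37 °C water bath, followed by culture at 37 °C, 5% CO2. Recovery relative to pre-freeze count was determined by trypan blue exclusion.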

Jurkat E6.1 [2] = test: as §1, with “recovery” for “recovery at 0.8 millions/ml cell density”, “method (Rvb=63 %)” for “method”; type: functional; procedure, shortened: as §2
[3] = Cytotoxicity against human Jurkat E6.1 cells assessed as cell growth inhibition at 200 mM incubated for 24 hrs by trypan blue exclusion method relative to control; type: toxicity, cell-based; conditions: read-out: Activity
Procedure, shortened: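 Amino acid additives dissolved in complete Advanced RPMI 1640 (base medium contains 0.17 mM L-proline, 0.10 mM L-alanine) and sterile filtered. Jurkat cells seeded at 1 × 10^6 mL−1 and held 24 h at 37 °C, 5% CO2 without freezing. Counts taken every 4 h, with live/dead scored by trypan blue exclusion on an automated counter. Growth and viability were compared with additive-free medium; mean ± SD of independent experiments.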

Jurkat E6.1 [4] = test: as §1, with “0.5” for “0.8”; type: functional; procedure, shortened: as §2
Jurkat E6.1 [5] = test: Cytotoxicity against human Jurkat E6.1 cells assessed as decrease in metabolic activity at 200 mM incubated for 24 hrs by resazurin assay; type: toxicity, cell-based; conditions: jurkat e6.1, 24 h, 200000 µM
Procedure, shortened: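 Cells were incubated 24 h at 37 °C in medium containing 200 mM additive, then readjusted to 1 × 10^6 cells per mL. They were resuspended in resazurin solution made in additive-free complete medium and incubated 3 or 4 h at 37 °C. Fluorescence was read at 590/35 nm emission and expressed as % of untreated control. Mean ± SD, at least three independent experiments.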

[6] = Cytotoxicity against human Jurkat E6.1 cells assessed as cell growth inhibition at 100 mM incubated for 24 hrs by trypan blue exclusion method relative to control

Structure (SMILES) | Activity (Jurkat E6.1 [1]) | Activity (Jurkat E6.1 [2]) [%] | inhibition at 24 h, 200000 µM [3] [%] | Activity (Jurkat E6.1 [4]) [%] | Activity (Jurkat E6.1 [5]) | inhibition at 24 h, 100000 µM [6] [%]
C[C@H](N)C(=O)O [ALANINE] | Active | 49 | 72 | 83 | Non-Toxic | 
O=C(O)[C@@H]1CCCN1 [PROLINE] | Active | 70 | 46 | 77 | Non-Toxic | 34
O=C(O)[C@H]1CCCN1 [D-PROLINE] |  | 52 | 107 |  | Toxic | 
